Experimental data as given in paper PMC12828150 (Acta Pharmaceutica Sinica. B, 2025).

Experiments:
HeLa = test: Antiproliferative activity, HeLa cells; type: cell-based; conditions: read-out: HeLa IC50
How it was run: (§1)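 Cells seeded at 1000 per well in RPMI-1640 with 10% FBS and left 24 h before adding diluted test compound. After 96 h exposure, viability was read by CellTiter-Glo luminescence. Readings were normalised as % of untreated cells and IC50 derived. n = 3, values averaged.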

HepG2 = test: Antiproliferative activity, HepG2 cells; type: cell-based; conditions: read-out: HepG2 IC50
How it was run: as §1

- IC50 (HeLa): 17 nM
- IC50 (HepG2): 24 nM
SMILES: CN1CCC(NC2CCc3[nH]c4c(C(N)=O)ccc(-c5ccccc5Cl)c4c3C2)CC1 (centres unmarked) [WJ0909]
